# This is a sample that favours compounds with a hit; in the whole collection about 4.3% have one here.
# SUMO HTRF inh = blocks human SUMOylation mediated by UBC9. P63279. HTRF SUMOylation assay, SAE1/SAE2 + UBC9, in vitro. inhibition, % at 35 µM. 290,000 tested, 0.36% active; in the data active = inhibition above about 50%, passing the limit was not always enough; inconclusive = no clear call, values can overlap the other calls
# Rin1 Abl inh = inhibitors of human Rin1-Abl protein interaction | inhibition, % at 7.35 µM | TR-FRET Rin1/Abl binding, biochemical | 360,000 tested, 0.4% active | AID 588664 | P00519+Q13671; in the data active = inhibition above about 5%, passing the limit was not always enough
# ALR H2O2 inh = inhibitors of human sulfhydryl oxidase ALR; P55789; purified ALR, DTT oxidation, H2O2 HRP-luminol luminescence; 290,000 tested, 3.8% active; inhibition, % (test concentration not listed);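 active = mean replicate inhibition above about 79%, with every replicate also reaching it, limit read from the data; inconclusive = only one of the two criteria met; inactive = mean below limit and not every replicate reaching it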
# UBC13 inh = blocks human UBC13 polyubiquitin chain formation. AID 485273. P61088. 330,000 tested, 0.47% active. TR-FRET. inhibition, % at 20 µM; in the data active = inhibition above about 45%, passing the limit was not always enough; inconclusive = no clear call, values can overlap the other calls
# Target sequence (P61088 whole entry, looked up): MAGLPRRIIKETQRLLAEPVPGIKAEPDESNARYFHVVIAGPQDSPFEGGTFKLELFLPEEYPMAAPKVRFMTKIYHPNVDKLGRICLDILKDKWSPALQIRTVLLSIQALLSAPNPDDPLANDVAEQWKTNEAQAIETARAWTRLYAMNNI
# RBBP9 inhibitor = inhibitors of human serine hydrolase RBBP9 | recombinant RBBP9, FP-Rh probe fluorescence polarization | AID 1515 | inhibition, % at 7.94 µM | O75884 | 220,000 tested, 0.2% active;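 active = inhibition above the campaign mean of all tested compounds plus 3 SD, cut at about 14% in these data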;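 note: plate controls were DMSO wells with RBBP9 for no effect and wells lacking RBBP9 protein for full effect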
# Target sequence (O75884 whole entry, looked up): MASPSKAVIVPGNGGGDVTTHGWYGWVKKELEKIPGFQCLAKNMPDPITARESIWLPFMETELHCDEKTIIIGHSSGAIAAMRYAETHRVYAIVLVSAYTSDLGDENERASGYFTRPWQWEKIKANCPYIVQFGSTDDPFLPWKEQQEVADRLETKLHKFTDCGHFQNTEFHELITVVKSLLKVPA
#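 System: RBBP9 protein | Quantity: 2.5 µM RBBP9 dispensing solution, before mixing | Reagent: FP-Rh probe, 375 nM dispensing solution | Timing: Enzyme-compound preincubation 30 min, then probe labeling 45 min, 25 °C | Measured by: Fluorescence polarization | Read-out: % inhibition | Replication: One well per compound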
# PREPL inhibitor = inhibits the human prolyl oligopeptidase-like enzyme | recombinant PREPL, fluorescence polarization activity-based probe | AID 2751 | inhibition, % at 5.96 µM | Q4J6C6 | 320,000 tested, 0.68% active;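 note: 0% = enzyme with DMSO and 100% = wells lacking enzyme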
# PREPL confirm = human PREPL inhibition, confirmation; shares compounds with PREPL inhibitor; recombinant PREPL, fluorescence polarization activity probe; inhibition, % at 5.96 µM; 2,000 tested, 67% active; AID 2803;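 note: 0% = protein with DMSO and 100% = wells lacking protein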
# The depositor's hits bear a star; ? = inconclusive; / = no result shown. Cut-off read from the data, not from the text of the source, unless noted: active = inhibition above about 43%; inactive = the rest.
SMILES,SUMO HTRF inh,Rin1 Abl inh,ALR H2O2 inh,UBC13 inh,RBBP9 inhibitor,PREPL inhibitor,PREPL confirm
CCCN1C(=O)c2ccccc2NC1c1ccc(Cl)c(Cl)c1 (centres undefined),12.9,3.4,3.4,19.4,/,6.3,/
Cc1ccc(OC(=O)CN2C(=O)c3ccccc3C2=O)cc1C,-3.9,-1.3,6.3,-3.2,/,-1.0,/
Cc1c(C)n(CCc2ccccc2)c2ncnc(NCCCN(C)C)c12,9.5,-0.1,/,4.1,/,1.4,/
Cc1ccccc1C(=O)N1CCN(c2ccc(NC(=O)CSc3ccc(Cl)cc3)cc2)CC1,-10.3,-3.8,/,-10.1,-9.0,64.9*,50.5*
Cc1ccc(-n2c(-c3ccccc3)n[nH]c2=S)cc1,-21.2,-0.9,12.1,5.3,-7.9,-2.1,/
Cc1ccc(C(=O)O)cc1-c1ccc(C=C2C(=O)c3ccccc3C2=O)o1,10.4,2.2,22.4,-21.5,6.6,15.2,/
Cc1cc(C)n2nc(/C(C#N)=C/c3ccccn3)c(C#N)c2n1,12.8,0.2,-0.2,-2.1,-3.0,64.8*,15.7
CC1(C)N(O)CC(c2cccs2)=[N+]1[O-],8.9,1.2,46.4,-10.3,-6.4,0.0,/
C[C@H](CO)N1C[C@H](C)[C@@H](CN(C)C(=O)Nc2ccc(C(F)(F)F)cc2)Oc2ccc(NS(=O)(=O)c3ccccc3)cc2C1=O,/,0.8,-0.5,4.3,/,45.6*,44.9*
COC(=O)C(NNc1ccc(F)cc1)(NC(=O)c1ccccc1)C(F)(F)F (centres undefined),4.5,2.2,-0.2,/,-4.6,-13.4,/
Oc1ccc(Br)cc1CNc1cnc2ccccc2c1,-3.7,3.3,54.9,27.4,/,-7.1,/
O=C(Nc1ccc2c(c1)CCC2)C1CCN(c2c3c(nc4ncnn24)CCC3)CC1,21.1,5.6,12.1,6.7,-4.7,45.6*,42.9
C(=N\Nc1nc2ccccc2[nH]1)/c1cccc2cccnc12,-5.2,-0.2,70.8,-13.1,8.0,62.8*,52.6*
CCOC(=O)C1CCN(C(=O)Nc2ccc3nc(-c4ccco4)c(-c4ccco4)nc3c2)CC1,73.2*,5.3,-19.1,-12.3,1.0,60.1*,64.0*
O=C(Cc1cccc2ccccc12)Nc1nnc(-c2cccc([N+](=O)[O-])c2)s1,17.7,-0.2,-21.5,-27.9,-9.6,45.8*,27.7
CCOc1cc(N2CCOCC2)c(OCC)cc1NC(=O)CN1CCC(Cc2ccccc2)CC1,-1.9,-4.2,-29.9,-3.7,-6.7,13.5,/
Cc1noc(C)c1S(=O)(=O)N(C)C[C@H]1Oc2c(NC(=O)Nc3ccc(C(F)(F)F)cc3)cccc2C(=O)N([C@H](C)CO)C[C@@H]1C,/,-0.5,/,20.8,/,52.4*,59.0*
CN(CC(=O)Nc1ncn[nH]1)S(=O)(=O)c1ccc(Cl)cc1,-14.7,2.1,-5.9,1.7,/,-22.4,/
COc1ccc(C2=Nn3c(nnc3-c3ccccc3F)SC2)cc1OCC1CC1,/,0.9,2.8,27.4,/,55.6*,-8.7
O=C(O)c1ccccc1NS(=O)(=O)c1ccc(NN=Cc2ccc(F)cc2)c([N+](=O)[O-])c1,/,4.0,2.3,-47.3,/,43.6*,36.7
CCOC(=O)c1cc2c(=O)n3cccc(C)c3nc2n(Cc2ccco2)c1=NC(=O)c1ccc(C)cc1,/,2.0,/,/,/,/,/
C=CCn1c(O)c(N=Nc2ccccc2[N+](=O)[O-])c2ccccc21,/,0.0,/,/,/,/,/
Cc1cc2cc(CNC(=O)c3ccc(Br)o3)ccc2n1C,-6.8,6.4,-41.0,-7.6,/,65.2*,65.6*
CCCCOc1ccc(CN2CCCCC2)cc1,13.4,-0.3,-0.3,4.9,-4.6,8.7,/
COc1ccccc1/C=C(/NC(=O)c1ccccc1)C(=O)NCCN1CCOCC1,2.8,-4.5,-11.1,-4.9,/,4.2,/
CC(OC(=O)c1ccc(Cl)nc1)C(=O)Nc1ccc2c(c1)OCO2 (centres undefined),/,1.8,-16.5,-3.5,/,12.1,/
C(=N\Nc1ncnc2ccccc12)/c1ccccc1,-5.5,-0.4,97.3*,-10.5,-3.1,45.0*,20.7
COc1cc(OC)cc(-c2c(-c3cccs3)c3cc(-c4ccc(OCc5ccccc5)cc4)ccc3n2C)c1,/,-1.6,0.2,40.4,/,72.4*,4.0
CC(C)COc1ccc(C(=O)OCCN2CCOCC2)c(O)c1,5.0,-5.2,7.1,1.4,-3.6,-6.7,/
CN(Cc1ccccc1)C(=O)c1cccc(NC(=O)Cc2ccc(NC(=O)C3CCCN(C(=O)C4CCCC4)C3)cc2)c1 (centres undefined),/,0.1,/,/,/,/,/

# Compound activity as filed in PubChem BioAssay.
